Test results as given in ChEMBL document CHEMBL1649157, “Intracellular activity of antibiotics against Staphylococcus aureus in a mouse peritonitis model” (Antimicrob Agents Chemother, 2009).
The source made the active and inactive calls. No cut-off for these calls is given here.

What was measured:
[1] = system: Staphylococcus aureus; test: Antibacterial activity against Staphylococcus aureus E19977 infected in NMRI mouse assessed as log reduction in extracellular bacterial cfu in peritoneum at 10 mg/kg, sc administered as single dose 3 hrs after infection measured after 4 hrs; format: functional, organism-based; design: dose 10 mg/kg
Method in brief: (§1)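 NMRI mice were infected i.p. with S. aureus E19977 in 5% mucin. A single dose (60 mg/kg or 10 mg/kg) was given 1, 2 or 3 h after inoculation, four mice per group. Peritoneal wash was sampled after 4 h of treatment and separated into total, extracellular and intracellular counts by lysostaphin/centrifugation. Δlog10 CFU/ml was calculated against vehicle-treated mice infected for the same time (5, 6 or 7 h).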

[2] = system: Staphylococcus aureus; test: Antibacterial activity against Staphylococcus aureus E19977 infected in NMRI mouse assessed as log reduction in intracellular bacterial cfu in peritoneum at 60 mg/kg, sc administered as single dose 2 hrs after infection measured upto 19 hrs; format: functional, organism-based; design: dose 60 mg/kg
Method in brief: (§2)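 NMRI mice were infected i.p. and given one or three doses (every 8 h), starting 2 h post-inoculation, at 200 mg/kg or 60 mg/kg, four mice per group. Peritoneal washes were sampled over 19 h of treatment. Total, extracellular and intracellular CFU/ml (lysostaphin separation) were compared with the pretreatment level; mean ± range, n = 2. Untreated controls were sampled only at 6 h of infection.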

[3] = system: Staphylococcus aureus; test: Antibacterial activity against Staphylococcus aureus E19977 infected in NMRI mouse assessed as log reduction in intracellular bacterial cfu in peritoneum at 10 mg/kg, sc administered as single dose 1 hr after infection measured after 4 hrs; format: functional, organism-based; design: dose 10 mg/kg; method in brief: as §1
[4] = system: Staphylococcus aureus; test: Antibacterial activity against Staphylococcus aureus E19977 infected in NMRI mouse assessed as log reduction in extracellular bacterial cfu in peritoneum at 60 mg/kg, sc administered as single dose 2 hrs after infection measured upto 19 hrs; format: functional, organism-based; design: dose 60 mg/kg; method in brief: as §2
[5] = system: Staphylococcus aureus; test: Antibacterial activity against Staphylococcus aureus E19977 infected in NMRI mouse assessed as log reduction in bacterial cfu in peritoneum at 10 mg/kg, sc administered as single dose 2 hrs after infection measured after 4 hrs; format: functional, organism-based; design: dose 10 mg/kg; method in brief: as §1
[6] = system: Staphylococcus aureus; test: Bactericidal activity against Staphylococcus aureus E19977 assessed as log reduction in cfu at 0.5 mg/liter after 24 hrs by time-kill study; format: functional, organism-based
Method in brief: (§3)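 In vitro kinetic model simulating antibiotic elimination without inoculum change. Exponential-phase E19977 was added at a final 10^6.3 CFU/ml. Starting drug concentration matched the human free peak, with the human half-life simulated. Samples were plated on 5% blood agar at 0, 2, 4, 6, 8, 12 and 24 h, with growth controls in each run. Results are shown as mean and range, n = 2.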

[7] = system: Staphylococcus aureus; test: Antibacterial activity against Staphylococcus aureus E19977 infected in NMRI mouse assessed as log reduction in extracellular bacterial cfu in peritoneum at 10 mg/kg, sc administered 2 hrs after infection measured after 4 hrs; format: functional, organism-based; design: dose 10 mg/kg
Method in brief: (§4)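 Outbred female NMRI mice (25 to 30 g) received 0.5 ml of 10^7.7 CFU/ml inoculum in 5% mucin i.p. A single dose was given 2 h post-challenge, and mice were sampled 4 h later by 2.0 ml saline peritoneal wash, pooling two mice. Extracellular and intracellular fractions were separated by 300 × g centrifugation, lysostaphin, four HBSS washes and water lysis. Counts on blood agar; median of n = 8.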

[8] = system: Staphylococcus aureus; test: Bactericidal activity against Staphylococcus aureus E19977 assessed as log reduction in cfu at 1.5 mg/liter upto 24 hrs by time-kill study; format: functional; conditions: in the assay text read “2.0 mg/liter” for “1.5 mg/liter”
Method in brief: (§5)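 Clinical bacteremia isolate (penicillin-resistant, methicillin-susceptible). Exponential-phase bacteria were placed in an in vitro kinetic model that simulates drug elimination without changing the inoculum. The starting drug level matched the human free peak serum concentration after a single dose, with simulated human elimination half-life. Samples were taken at 0, 2, 4, 6, 8, 12 and 24 h, with growth controls in each run.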

[9] = system: Staphylococcus aureus; test: Bactericidal activity against Staphylococcus aureus E19977 assessed as log reduction in cfu at 20 mg/liter upto 24 hrs by time-kill study; format: functional
Method in brief: (§6)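 In vitro kinetic model: exponential-phase bacteria at a final 10^6.3 CFU/ml were exposed to a starting concentration set to the human free peak level. Elimination followed the simulated human half-life. Samples were taken at 0, 2, 4, 6, 8, 12 and 24 h and counted on 5% blood agar (detection limit 25 CFU/ml). Growth controls were included; n = 2.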

[10] = system: Staphylococcus aureus; test: Antibacterial activity against Staphylococcus aureus E19977 by Etest; format: functional
[11] = system: Staphylococcus aureus; test: Antibacterial activity against Staphylococcus aureus E19977 infected in NMRI mouse assessed as log reduction in extracellular bacterial cfu in peritoneum at 10 mg/kg, sc administered as single dose 1 hr after infection measured after 4 hrs; format: functional, organism-based; design: dose 10 mg/kg; method in brief: as §1
[12] = system: Staphylococcus aureus; test: Antibacterial activity against Staphylococcus aureus E19977 infected in NMRI mouse assessed as log reduction in intracellular bacterial cfu in peritoneum at 60 mg/kg, sc administered as single dose 2 hrs after infection measured within 4 hrs; format: functional, organism-based; design: dose 60 mg/kg; method in brief: as §2
[13] = system: Staphylococcus aureus; test: Antibacterial activity against Staphylococcus aureus E19977 infected in NMRI mouse assessed as log reduction in intracellular bacterial cfu in peritoneum at 10 mg/kg, sc administered 2 hrs after infection measured after 4 hrs; format: functional, organism-based; design: dose 10 mg/kg; method in brief: as §4
[14] = system: Serum; test: Protein binding in human serum at 600 mg, po; format: ADME, organism-based; conditions: in vivo
[15] = system: Staphylococcus aureus; test: Antibacterial activity against Staphylococcus aureus E19977 infected in NMRI mouse assessed as log reduction in bacterial cfu in peritoneum at 10 mg/kg, sc administered as single dose 3 hrs after infection measured after 4 hrs; format: functional, organism-based; design: dose 10 mg/kg; method in brief: as §1
[16] = system: Staphylococcus aureus; test: Bactericidal activity against Staphylococcus aureus E19977 assessed as log reduction in cfu at 2 mg/liter after 24 hrs by time-kill study; format: functional, organism-based; method in brief: as §3
[17] = system: Staphylococcus aureus; test: Bactericidal activity against Staphylococcus aureus E19977 assessed as log reduction in cfu at 2 mg/liter after 12 hrs by time-kill study; format: functional; method in brief: as §5
[18] = system: Staphylococcus aureus; test: Antibacterial activity against Staphylococcus aureus E19977 infected in NMRI mouse assessed as log reduction in bacterial cfu in peritoneum at 60 mg/kg, sc administered as single dose 2 hrs after infection measured upto 19 hrs; format: functional, organism-based; design: dose 60 mg/kg; method in brief: as §2
[19] = system: Staphylococcus aureus; test: Antibacterial activity against Staphylococcus aureus E19977 infected in NMRI mouse assessed as log reduction in intracellular bacterial cfu in peritoneum at 10 mg/kg, sc administered as single dose 2 hrs after infection measured after 4 hrs; format: functional, organism-based; design: dose 10 mg/kg; method in brief: as §1
[20] = system: Staphylococcus aureus; test: Antibacterial activity against Staphylococcus aureus E19977 infected in NMRI mouse assessed as log reduction in intracellular bacterial cfu in peritoneum at 60 mg/kg, sc administered 2 hrs after infection evry 8 hrs as three-dose regimen measured after 19 hrs; format: functional, organism-based; design: dose 60 mg/kg; method in brief: as §2
[21] = system: Staphylococcus aureus; test: Bactericidal activity against Staphylococcus aureus E19977 assessed as log reduction in cfu at 20 mg/liter after 24 hrs by time-kill study; format: functional, organism-based; method in brief: as §3
[22] = system: Staphylococcus aureus; test: Bactericidal activity against Staphylococcus aureus E19977 assessed as log reduction in cfu at 9 mg/liter after 24 hrs by time-kill study; format: functional, organism-based; method in brief: as §3
[23] = system: Staphylococcus aureus; test: Antibacterial activity against Staphylococcus aureus E19977 infected in NMRI mouse assessed as log reduction in bacterial cfu in peritoneum at 10 mg/kg, sc administered 2 hrs after infection measured after 4 hrs; format: functional, organism-based; design: dose 10 mg/kg; method in brief: as §4
[24] = system: Staphylococcus aureus; test: Antibacterial activity against Staphylococcus aureus E19977 infected in NMRI mouse assessed as log reduction in intracellular bacterial cfu in peritoneum at 10 mg/kg, sc administered as single dose 3 hrs after infection measured after 4 hrs; format: functional, organism-based; design: dose 10 mg/kg; method in brief: as §1
[25] = system: Staphylococcus aureus; test: Bactericidal activity against Staphylococcus aureus E19977 assessed as log reduction in cfu at 1.5 mg/liter after 24 hrs by time-kill study; format: functional, organism-based; method in brief: as §3
[26] = system: Staphylococcus aureus; test: Bactericidal activity against Staphylococcus aureus E19977 assessed as log reduction in cfu at 2 mg/liter upto 24 hrs by time-kill study; format: functional; method in brief: as §5
[27] = system: Staphylococcus aureus; test: Antibacterial activity against Staphylococcus aureus E19977 infected in NMRI mouse assessed as log reduction in extracellular bacterial cfu in peritoneum at 10 mg/kg, sc administered as single dose 2 hrs after infection measured after 4 hrs; format: functional, organism-based; design: dose 10 mg/kg; method in brief: as §1
[28] = system: Staphylococcus aureus; test: Antibacterial activity against Staphylococcus aureus E19977 infected in NMRI mouse assessed as log reduction in bacterial cfu in peritoneum at 10 mg/kg, sc administered as single dose 1 hr after infection measured after 4 hrs; format: functional, organism-based; design: dose 10 mg/kg; method in brief: as §1
[29] = system: Serum; test: Protein binding in human serum at 240 mg, im; format: ADME, cell-free
[30] = system: Homo sapiens; test: Half life in human at 240 mg, im; format: ADME, organism-based; conditions: in vivo
[31] = system: Homo sapiens; test: Cmax in human at 240 mg, im; format: ADME, organism-based; design: dose 240 mg, route […]; conditions: in vivo
[32] = system: Staphylococcus aureus; test: Bactericidal activity against Staphylococcus aureus E19977 assessed as log reduction in cfu at 9 mg/liter upto 24 hrs by time-kill study; format: functional, organism-based; method in brief: as §6

CO[C@H]1/C=C/O[C@@]2(C)Oc3c(C)c(O)c4c(O)c(c(/C=N/N5CCN(C)CC5)c(O)c4c3C2=O)NC(=O)/C(C)=C\C=C\[C@H](C)[C@H](O)[C@@H](C)[C@@H](O)[C@@H](C)[C@H](OC(C)=O)[C@@H]1C [RIFAMPIN]
Activity [1]: inactive
Activity [2]: inactive
Activity [3]: Active
Activity [4]: inactive
Activity [5]: inactive
Activity [6]: inactive
Activity [7]: inactive
FC [8]: 2
FC [9]: >2
MIC [10]: < 0.016 µg/mL
Activity [11]: Active
Activity [12]: inactive
Activity [13]: Active
Activity [14]: 80%
Activity [15]: inactive
Activity [16]: inactive
FC [17]: 2
Activity [18]: inactive
Activity [19]: inactive
Activity [20]: inactive
Activity [21]: inactive
Activity [22]: inactive
Activity [23]: Active
Activity [24]: inactive
Activity [25]: inactive
FC [26]: 2
Activity [27]: inactive
Activity [28]: Active

GENTAMICIN [listing 1 of 2 here]
Activity [29]: 10%
t1/2 [30]: 2 h
Cmax [31]: 10000 ng/mL

GENTAMICIN [listing 2 of 2 here]
Activity [6]: inactive
Activity [7]: inactive
FC [9]: > 2
MIC [10]: 0.38 µg/mL
Activity [13]: inactive
Activity [16]: inactive
FC [32]: 4
Activity [21]: inactive
Activity [22]: inactive
Activity [23]: inactive
Activity [25]: inactive
